# According to ChEMBL document CHEMBL2163241, “Human neutrophil elastase phosphonic inhibitors with improved potency of action” (J Med Chem, 2012):
# What was measured:
# [1] = molecular target: Pancreatic elastase (Sus scrofa) (UniProt P08419+P00772); assay: Inhibition of porcine pancreatic elastase at 25 uM assessed as Kinact/Ki ratio incubated for 15 mins by spectrofluorometry; assay type: protein assay
# [2] = molecular target: T1, Neutrophil elastase (Homo sapiens) (UniProt P08246); assay: Inhibition of human leukocyte elastase at 25 uM assessed as Kinact/Ki ratio incubated for 15 mins by spectrofluorometry
# T1 sequence (whole entry): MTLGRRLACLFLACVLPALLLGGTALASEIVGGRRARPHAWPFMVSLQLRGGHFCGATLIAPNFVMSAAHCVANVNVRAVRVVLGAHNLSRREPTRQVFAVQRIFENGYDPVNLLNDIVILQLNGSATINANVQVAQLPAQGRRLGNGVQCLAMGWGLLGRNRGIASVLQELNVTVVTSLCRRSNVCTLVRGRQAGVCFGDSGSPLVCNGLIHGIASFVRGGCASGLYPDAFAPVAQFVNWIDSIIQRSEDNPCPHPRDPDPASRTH
# [3] = Inhibition of chymotrypsin at 25 uM assessed as Kinact/Ki ratio incubated for 15 mins by spectrofluorometry
# Homo sapiens [4] = species: Homo sapiens; assay: Selectivity ratio of Kinact/Ki ratio for chymotrypsin to Kinact/Ki ratio for human leukocyte elastase
# [5] = Inhibition of trypsin at 25 uM assessed as Kinact/Ki ratio incubated for 15 mins by spectrofluorometry
# [6] = Half life in pH 7.4 PBS buffer at […] incubated at 37 degC by HPLC; assay type: physicochemical
# [7] = Half life in 80% human plasma at […] incubated at 37 degC by HPLC; assay type: ADME, cell-free
# Summary of the method: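 DMSO stock (50 mM) added to freshly isolated pooled healthy-donor human plasma diluted to 80% with PBS pH 7.4, final 3 mg/mL or 0.1 mg/mL; incubated 37 °C; compound remaining monitored by HPLC over time to give half-life.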
# [8] = Solubility in 80% human plasma at […] incubated at 37 degC by HPLC; assay type: ADME, cell-free
# [9] = Selectivity ratio of Kinact/Ki ratio for porcine pancreatic elastase to Kinact/Ki ratio for human leukocyte elastase
# [10] = Solubility in pH 7.4 PBS buffer at […] incubated at 37 degC by HPLC; assay type: physicochemical
# Homo sapiens [11] = species: Homo sapiens; assay: Selectivity ratio of Kinact/Ki ratio for human leukocyte elastase to Kinact/Ki ratio for chymotrypsin
# [12] = molecular target: T1, Neutrophil elastase (Homo sapiens); assay: Irreversible inhibition of human leukocyte elastase assessed as recovery of enzyme activity using MeOSuc-AAPV-AFC substrate at 200 uM treated for 15 mins followed by dialysis measured up to 50 days by fluorescence assay; design: scale not given: the % may be the effect or the level left
# [13] = Chemical stability in pH 7.4 PBS buffer assessed as compound remaining at […] measured after 6 days at 37 degC by HPLC; assay type: physicochemical; conditions: read-out: Stability
# [14] = Drug degradation in pH 7.4 PBS buffer assessed as compound hydrolysis at […] measured after 48 hrs at 37 degC by HPLC; assay type: physicochemical; conditions: read-out: Drug degradation
structure (smiles),measurement,setting,value
CCCC(NC(=O)[C@@H]1CCCN1C(=O)[C@@H](NC(=O)OC(C)(C)C)C(C)C)P(=O)(Oc1ccc(SC)cc1)Oc1ccc(SC)cc1 (mixture of isomers),Ratio,[1],54800 M⁻¹ s⁻¹
same,Ratio,[2],56200 M⁻¹ s⁻¹
same,Ratio,[3],2800 M⁻¹ s⁻¹
same,Ratio,Homo sapiens [4],20
same,Ratio,[5],420 M⁻¹ s⁻¹
CSc1ccc(OP(=O)(Oc2ccc(SC)cc2)C(NC(=O)[C@@H]2CCCN2C(=O)[C@@H](NC(=O)Cn2cc(C)c(=O)n(CC(=O)O)c2=O)C(C)C)C(C)C)cc1 (mixture of isomers),half-life,[6],100 h
same,Ratio,[1],118000 M⁻¹ s⁻¹
same,half-life,[7],3.95 h
same,Ratio,[2],965000 M⁻¹ s⁻¹
same,solubility,[8],6.11 mM
same,Ratio,[9],8.2
same,solubility,[10],6.11 mM
same,Ratio,[3],22900 M⁻¹ s⁻¹
same,Ratio,Homo sapiens [4],42
same,Ratio,[5],140 M⁻¹ s⁻¹
COC(=O)c1cccc(OP(=O)(Oc2cccc(C(=O)OC)c2)C(CC(C)C)NC(=O)[C@@H]2CCCN2C(=O)[C@@H](NC(=O)OC(C)(C)C)C(C)C)c1 (stereo partly specified),Ratio,[1],76900 M⁻¹ s⁻¹
same,Ratio,Homo sapiens [11],> 1.3
same,Ratio,[2],122000 M⁻¹ s⁻¹
same,Ratio,[3],166000 M⁻¹ s⁻¹
same,Ratio,[5],2800 M⁻¹ s⁻¹
COc1ccc(C(=O)N[C@H](C(=O)N2CCC[C@H]2C(=O)NC(C(C)C)P(=O)(Oc2ccc(SC)cc2)Oc2ccc(SC)cc2)C(C)C)cc1 (mixture of isomers),half-life,[6],26 h
same,Ratio,[1],4700 M⁻¹ s⁻¹
same,half-life,[7],3.8 h
same,Ratio,[2],304000 M⁻¹ s⁻¹
same,solubility,[8],0.17 mM
same,solubility,[10],0.17 mM
same,Ratio,[3],< 50 M⁻¹ s⁻¹
same,Ratio,[5],< 50 M⁻¹ s⁻¹
CCCCC(NC(=O)[C@@H]1CCCN1C(=O)[C@@H](NC(=O)OC(C)(C)C)C(C)C)P(=O)(Oc1ccc(SC)cc1)Oc1ccc(SC)cc1 (mixture of isomers),Ratio,[1],9700 M⁻¹ s⁻¹
same,Ratio,[2],8100 M⁻¹ s⁻¹
same,Ratio,[3],4250 M⁻¹ s⁻¹
same,Ratio,Homo sapiens [4],2
same,Ratio,[5],< 50 M⁻¹ s⁻¹
CSc1ccc(OP(=O)(Oc2ccc(SC)cc2)[C@@H](NC(=O)[C@@H]2CCCN2C(=O)[C@@H](NC(=O)Cn2ccc(=O)n(CC(=O)O)c2=O)C(C)C)C(C)C)cc1,Ratio,[1],309000 M⁻¹ s⁻¹
same,Ratio,[2],1.08e+06 M⁻¹ s⁻¹
same,Ratio,[9],3.5
same,Ratio,[3],40200 M⁻¹ s⁻¹
same,Ratio,Homo sapiens [4],27
same,Ratio,[5],235 M⁻¹ s⁻¹
CSc1ccc(OP(=O)(Oc2ccc(SC)cc2)C(NC(=O)[C@@H]2CCCN2C(=O)[C@@H](NC(=O)OC(C)(C)C)C(C)C)C(C)C)cc1 (mixture of isomers),half-life,[6],28 h
same,Ratio,[1],14000 M⁻¹ s⁻¹
same,half-life,[7],6.2 h
same,Ratio,[2],217000 M⁻¹ s⁻¹
same,solubility,[8],0.36 mM
same,Ratio,[9],15
same,solubility,[10],0.36 mM
same,Ratio,[3],900 M⁻¹ s⁻¹
same,Ratio,[5],< 50 M⁻¹ s⁻¹
CSc1ccc(OP(=O)(Oc2ccc(SC)cc2)C(NC(=O)[C@@H]2CCCN2C(=O)[C@@H](NC(=O)Cn2ccc(=O)n(CC(=O)O)c2=O)C(C)C)C(C)C)cc1 (mixture of isomers),half-life,[6],100 h
same,Ratio,[1],140000 M⁻¹ s⁻¹
same,half-life,[7],4.55 h
same,Ratio,[2],460000 M⁻¹ s⁻¹
same,solubility,[8],6.22 mM
same,solubility,[10],6.22 mM
same,Ratio,[3],28300 M⁻¹ s⁻¹
same,Ratio,[5],130 M⁻¹ s⁻¹
CSc1ccc(OP(=O)(Oc2ccc(SC)cc2)[C@@H](NC(=O)[C@@H]2CCCN2C(=O)[C@@H](NC(=O)COc2ccc(OCC(=O)O)cc2)C(C)C)C(C)C)cc1,Ratio,[1],39200 M⁻¹ s⁻¹
same,Activity,[12],15%
same,Ratio,[2],2.35e+06 M⁻¹ s⁻¹
same,Ratio,[9],60
same,Ratio,[3],6450 M⁻¹ s⁻¹
same,Ratio,Homo sapiens [4],365
same,Ratio,[5],< 50 M⁻¹ s⁻¹
CSc1ccc(OP(=O)(Oc2ccc(SC)cc2)C(NC(=O)[C@@H]2CCCN2C(=O)[C@@H](NC(=O)COc2ccc(OCC(=O)O)cc2)C(C)C)C(C)C)cc1 (mixture of isomers),remaining at 144 h,[13],> 50%
same,degraded at 48 h,[14],16%
same,half-life,[6],150 h
same,Ratio,[1],19100 M⁻¹ s⁻¹
same,half-life,[7],8 h
same,Ratio,[2],970000 M⁻¹ s⁻¹
same,solubility,[8],6.23 mM
same,Ratio,[9],50.8
same,solubility,[10],6.23 mM
same,Ratio,[3],4000 M⁻¹ s⁻¹
same,Ratio,Homo sapiens [4],245
same,Ratio,[5],< 50 M⁻¹ s⁻¹
CSc1ccc(OP(=O)(Oc2ccc(SC)cc2)[C@H](NC(=O)[C@@H]2CCCN2C(=O)[C@@H](NC(=O)Cn2cc(C)c(=O)n(CC(=O)O)c2=O)C(C)C)C(C)C)cc1,Ratio,[1],300 M⁻¹ s⁻¹
same,Ratio,[2],4100 M⁻¹ s⁻¹
same,Ratio,[3],< 50 M⁻¹ s⁻¹
same,inhibition,[5],< 5%
CC(C)c1ccc(OP(=O)(Oc2ccc(C(C)C)cc2)C(C)NC(=O)[C@@H]2CCCN2C(=O)[C@@H](NC(=O)OC(C)(C)C)C(C)C)cc1 (mixture of isomers),Ratio,[1],300 M⁻¹ s⁻¹
same,Ratio,[2],< 50 M⁻¹ s⁻¹
same,Ratio,[3],< 50 M⁻¹ s⁻¹
same,inhibition,[5],< 5%
CC(C)C(NC(=O)[C@@H]1CCCN1C(=O)[C@@H](NC(=O)OC(C)(C)C)C(C)C)P(=O)(Oc1ccccc1)Oc1ccccc1 (mixture of isomers),Ratio,[1],22800 M⁻¹ s⁻¹
same,Ratio,[2],46100 M⁻¹ s⁻¹
same,Ratio,[9],2
same,Ratio,[3],< 50 M⁻¹ s⁻¹
same,Ratio,[5],< 50 M⁻¹ s⁻¹
CC(C)[C@H](NC(=O)OC(C)(C)C)C(=O)N1CCC[C@H]1C(=O)NC(C)P(=O)(Oc1ccc(C(C)(C)C)cc1)Oc1ccc(C(C)(C)C)cc1 (mixture of isomers),Ratio,[1],< 50 M⁻¹ s⁻¹
same,Ratio,[2],< 50 M⁻¹ s⁻¹
same,Ratio,[3],< 50 M⁻¹ s⁻¹
same,inhibition,[5],< 5%
COc1ccc(C(=O)N[C@H](C(=O)N2CCC[C@H]2C(=O)N[C@H](C(C)C)P(=O)(Oc2ccc(SC)cc2)Oc2ccc(SC)cc2)C(C)C)cc1,Ratio,[1],< 50 M⁻¹ s⁻¹
same,Ratio,[2],4800 M⁻¹ s⁻¹
same,Ratio,[3],< 50 M⁻¹ s⁻¹
same,inhibition,[5],< 5%
